According to ChEMBL document CHEMBL4364256, “Design, synthesis and biological evaluation of antimicrobial diarylimine and -amine compounds targeting the interaction between the bacterial NusB and NusE proteins” (Eur J Med Chem, 2019):
Converted amounts (≈) assume the structure as drawn. The source made the active and inactive calls.

What was measured:
[1] = tested on: Staphylococcus epidermidis; test: Antimicrobial activity against Staphylococcus epidermidis ATCC 12228 incubated for 20 hrs by microdilution method; assay type: functional; details: ATCC 12228, 20 h
Method in brief: (§1)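 Broth microdilution MIC testing done following CLSI guidelines.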

[2] = Cytotoxicity against human HaCaT cells assessed as reduction in cell viability after 48 to 72 hrs by MTT assay; assay type: cell-based
[3] = tested on: Staphylococcus aureus; test: Antimicrobial activity against Staphylococcus aureus HA W235 ST5 incubated for 20 hrs by microdilution method; assay type: functional; details: HA W235 ST5, 20 h
Method in brief: (§2)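 MIC determined by microdilution following Clinical & Laboratory Standards Institute (CLSI) guidelines, read in µg/mL, against a panel of hospital- and community-acquired MRSA strains.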

[4] = tested on: Staphylococcus aureus; test: Bacteriostatic activity against Staphylococcus aureus ATCC 25923 at 1/4 to 1 times MIC preincubated for up to 24 hrs followed by replating on agar plate and measured after overnight incubation by time-kill assay; assay type: functional, organism-based
[5] = Apparent permeability across apical to basolateral side in human Caco2 cells by LC-MS/MS analysis; assay type: ADME, cell-based; details: Caco-2
[6] = microbe, parasite or virus in culture; details: Enterobacter cloacae, ATCC 13047, 20 h
[7] = tested on: Staphylococcus aureus; test: Antimicrobial activity against CA-methicillin-resistant Staphylococcus aureus W4 ST338 incubated for 20 hrs by microdilution method; assay type: functional; details: W4 ST338, 20 h; method in brief: as §2
[8] = tested on: Streptococcus pneumoniae; test: Antimicrobial activity against Streptococcus pneumoniae ATCC 49619 incubated for 20 hrs by microdilution method; assay type: functional; details: ATCC 49619, 20 h; method in brief: as §1
[9] = tested on: Staphylococcus aureus; test: Antimicrobial activity against Staphylococcus aureus ST22 11B086169 incubated for 20 hrs by microdilution method; assay type: functional; details: ST22 11B086169, 20 h; method in brief: as §2
[10] = tested on: Pseudomonas aeruginosa; test: Antimicrobial activity against Pseudomonas aeruginosa ATCC 27853 incubated for 20 hrs by microdilution method; assay type: functional; details: ATCC 27853, 20 h; method in brief: as §1
[11] = Cytotoxicity against human A549 cells assessed as reduction in cell viability after 48 to 72 hrs by MTT assay; assay type: cell-based
[12] = tested on: Acinetobacter baumannii; test: Antimicrobial activity against Acinetobacter baumannii ATCC 19606 incubated for 20 hrs by microdilution method; assay type: functional; details: ATCC 19606 = CIP 70.34 = JCM 6841, 20 h; method in brief: as §1
[13] = tested on: Staphylococcus aureus; test: Bactericidal activity against Staphylococcus aureus ATCC 25923 at 4 times MIC preincubated for up to 24 hrs followed by replating on agar plate and measured after overnight incubation by time-kill; assay type: functional, organism-based
[14] = tested on: Staphylococcus aureus; test: microbe, parasite or virus in culture; details: ATCC 29213, 20 h
[15] = tested on: Staphylococcus aureus; test: microbe, parasite or virus in culture; details: ATCC 25923, 20 h
[16] = tested on: Staphylococcus aureus; test: Antimicrobial activity against Staphylococcus aureus HA W231 ST45 incubated for 20 hrs by microdilution method; assay type: functional; details: HA W231 ST45, 20 h; method in brief: as §2
[17] = Therapeutic index, ratio of CC50 for human A549 cells to 1/2 times MIC for Staphylococcus aureus ATCC 25923; assay type: toxicity; details: read-out: TI
[18] = tested on: Streptococcus pyogenes; test: Antimicrobial activity against Streptococcus pyogenes ATCC 19615 incubated for 20 hrs by microdilution method; assay type: functional; details: ATCC 19615, 20 h; method in brief: as §1
[19] = tested on: Staphylococcus aureus; test: Antimicrobial activity against CA-methicillin-resistant Staphylococcus aureus W48 ST217 incubated for 20 hrs by microdilution method; details: W48 ST217, 20 h
[20] = tested on: Enterococcus faecium; test: Antimicrobial activity against Enterococcus faecium ATCC 19433 incubated for 20 hrs by microdilution method; assay type: functional; details: ATCC 19433, 20 h; method in brief: as §1
[21] = Antimicrobial activity against Staphylococcus saprophyticus ATCC 15305 incubated for 20 hrs by microdilution method; assay type: functional, Staphylococcus saprophyticus subsp. saprophyticus; details: ATCC 15305, 20 h; method in brief: as §1
[22] = Therapeutic index, ratio of CC50 for human HaCaT cells to 1/2 times MIC for Staphylococcus aureus ATCC 25923; assay type: toxicity; details: read-out: TI
[23] = tested on: Streptococcus agalactiae; test: Antimicrobial activity against Streptococcus agalactiae ATCC 12386 incubated for 20 hrs by microdilution method; assay type: functional; details: ATCC 12386, 20 h; method in brief: as §1
[24] = tested on: Staphylococcus aureus; test: Antimicrobial activity against CA-methicillin-resistant Staphylococcus aureus W47 ST30 incubated for 20 hrs by microdilution method; assay type: functional; details: W47 ST30, 20 h; method in brief: as §2
[25] = tested on: Staphylococcus aureus; test: Antimicrobial activity against Staphylococcus aureus ATCC BAA44 incubated for 20 hrs by microdilution method; assay type: functional; details: ATCC BAA44, 20 h; method in brief: as §2
[26] = tested on: Staphylococcus aureus; test: Antimicrobial activity against Staphylococcus aureus USA300/ST8 incubated for 20 hrs by microdilution method; details: USA300 ST8, 20 h
[27] = tested on: Enterococcus casseliflavus; test: Antimicrobial activity against Enterococcus casseliflavus ATCC 25788 incubated for 20 hrs by microdilution method; assay type: functional; details: ATCC 25788, 20 h; method in brief: as §1
[28] = tested on: Erythrocyte; test: Hemolytic activity against human erythrocytes at 0.1 to 10 ug/ml incubated for 45 mins; assay type: ADME, cell-based; details: 0.75 h
Method in brief: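 Hemolysis was tested on human blood cells with compound at 0.1, 1 and 10 µg/mL, judged against a nonhemolytic cut-off value.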

[29] = tested on: Bacillus subtilis; test: Inhibition of N-terminal LgBiT-fused Bacillus subtilis NusB expressed in Escherichia coli BL21(DE3)pLysS interaction with C- terminal SmBiT-fused Bacillus subtilis NusE expressed in Escherichia coli BL21(DE3)pLysS at 100 uM preincubated for 10 mins followed by NusE addition and measured after 10 mins by nano-glo luciferase assay relative to control
Method in brief: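 NusB and NusE were mixed 1:1 at 1 µM in PBS, with compound at 100 µM. The read-out was percent inhibition of the NusB-NusE interaction.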

[30] = tested on: Staphylococcus aureus; test: Antimicrobial activity against CA-methicillin-resistant Staphylococcus aureus W46 ST59 incubated for 20 hrs by microdilution method; details: W46 ST59, 20 h
[31] = tested on: Staphylococcus aureus; test: Antimicrobial activity against CA-methicillin-resistant Staphylococcus aureus W45 ST59 incubated for 20 hrs by microdilution method; details: W45 ST59, 20 h
[32] = tested on: Staphylococcus aureus; test: Antimicrobial activity against Staphylococcus aureus ST239 incubated for 20 hrs by microdilution method; assay type: functional; details: CN79, 20 h; method in brief: as §2
[33] = tested on: Staphylococcus aureus; test: Antimicrobial activity against Staphylococcus aureus ATCC BAA43 incubated for 20 hrs by microdilution method; assay type: functional; details: ATCC BAA43, 20 h; method in brief: as §2

With `O=[N+]([O-])c1ccc(O)c(CNc2ccccc2Cl)c1` as the compound, how does the MIC [1] read?
Its MIC is 8 µg/mL (≈ 28.7 µM).

What about the CC50 [2] of the same compound?
Its CC50 is 20.1 µM.

What about the MIC [3] of the same compound?
The MIC was 4 µg/mL (≈ 14.4 µM).

And the Activity [4]?
Its Activity is “Active”.

What about the Papp A→B [5] of the same compound?
Its Papp A→B is 16.1 ×10⁻⁶ cm/s.

And the MIC [6]?
The MIC was 256 µg/mL (≈ 919 µM).

And the MIC [7]?
Its MIC is 4 µg/mL (≈ 14.4 µM).

And the MIC [8]?
The MIC was 8 µg/mL (≈ 28.7 µM).

And the MIC [9]?
The MIC was 4 µg/mL (≈ 14.4 µM).

And the MIC [10]?
Its MIC is greater than 256 µg/mL.

And the CC50 [11]?
Its CC50 is 22.5 µM.

And the MIC [12]?
Its MIC is 128 µg/mL (≈ 459 µM).

What about the Activity [13] of the same compound?
The Activity was “Active”.

And the MIC [14]?
Its MIC is 2 µg/mL (≈ 7.18 µM).

What about the MIC [15] of the same compound?
The MIC was 2 µg/mL (≈ 7.18 µM).

What about the MIC [16] of the same compound?
Its MIC is 4 µg/mL (≈ 14.4 µM).

And the selectivity ratio [17]?
Its selectivity ratio is 6.

And the MIC [18]?
The MIC was 16 µg/mL (≈ 57.4 µM).

And the MIC [19]?
Its MIC is 4 µg/mL (≈ 14.4 µM).

What about the MIC [20] of the same compound?
The MIC was 32 µg/mL (≈ 115 µM).

And the MIC [21]?
The MIC was 8 µg/mL (≈ 28.7 µM).

And the selectivity ratio [22]?
Its selectivity ratio is 6.

And the MIC [23]?
Its MIC is 32 µg/mL (≈ 115 µM).

What about the MIC [24] of the same compound?
The MIC was 4 µg/mL (≈ 14.4 µM).

And the MIC [25]?
Its MIC is 8 µg/mL (≈ 28.7 µM).

And the MIC [26]?
Its MIC is 4 µg/mL (≈ 14.4 µM).

What about the MIC [27] of the same compound?
Its MIC is 32 µg/mL (≈ 115 µM).

And the Activity [28]?
Its Activity is “Non-Toxic”.

And the inhibition [29]?
Its inhibition is 31%.

What about the MIC [30] of the same compound?
The MIC was 4 µg/mL (≈ 14.4 µM).

What about the MIC [31] of the same compound?
The MIC was 8 µg/mL (≈ 28.7 µM).

What about the MIC [32] of the same compound?
Its MIC is 8 µg/mL (≈ 28.7 µM).

And the MIC [33]?
The MIC was 2 µg/mL (≈ 7.18 µM).
